Laboratory results: ChEMBL document CHEMBL1136635, “Modification of the N-terminus of peptidomimetic protein tyrosine phosphatase 1B (PTP1B) inhibitors: identification of analogues with cellular activity” (Bioorg Med Chem Lett, 2003)

biological target: Receptor-type tyrosine-protein phosphatase F (Homo sapiens) (UniProt P10586); assay: Inhibitory activity against phosphatase (LAR) at a concentration of 100 uM
Summary of the method: (§1)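 Purified recombinant human enzyme constructs; PTP1B is a C-terminally truncated soluble form, tested alongside LAR and SHP-2. Activity is read as the initial rate of p-nitrophenyl phosphate (pNPP) hydrolysis and reported as percent inhibition. PTP1B is tested at 100, 10 and 1 µM, or 10 and 1 µM in the salicylate series; LAR and SHP-2 at 100 µM.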

Sequence of Receptor-type tyrosine-protein phosphatase F (Homo sapiens) (P10586 whole entry, the tested form may be a part): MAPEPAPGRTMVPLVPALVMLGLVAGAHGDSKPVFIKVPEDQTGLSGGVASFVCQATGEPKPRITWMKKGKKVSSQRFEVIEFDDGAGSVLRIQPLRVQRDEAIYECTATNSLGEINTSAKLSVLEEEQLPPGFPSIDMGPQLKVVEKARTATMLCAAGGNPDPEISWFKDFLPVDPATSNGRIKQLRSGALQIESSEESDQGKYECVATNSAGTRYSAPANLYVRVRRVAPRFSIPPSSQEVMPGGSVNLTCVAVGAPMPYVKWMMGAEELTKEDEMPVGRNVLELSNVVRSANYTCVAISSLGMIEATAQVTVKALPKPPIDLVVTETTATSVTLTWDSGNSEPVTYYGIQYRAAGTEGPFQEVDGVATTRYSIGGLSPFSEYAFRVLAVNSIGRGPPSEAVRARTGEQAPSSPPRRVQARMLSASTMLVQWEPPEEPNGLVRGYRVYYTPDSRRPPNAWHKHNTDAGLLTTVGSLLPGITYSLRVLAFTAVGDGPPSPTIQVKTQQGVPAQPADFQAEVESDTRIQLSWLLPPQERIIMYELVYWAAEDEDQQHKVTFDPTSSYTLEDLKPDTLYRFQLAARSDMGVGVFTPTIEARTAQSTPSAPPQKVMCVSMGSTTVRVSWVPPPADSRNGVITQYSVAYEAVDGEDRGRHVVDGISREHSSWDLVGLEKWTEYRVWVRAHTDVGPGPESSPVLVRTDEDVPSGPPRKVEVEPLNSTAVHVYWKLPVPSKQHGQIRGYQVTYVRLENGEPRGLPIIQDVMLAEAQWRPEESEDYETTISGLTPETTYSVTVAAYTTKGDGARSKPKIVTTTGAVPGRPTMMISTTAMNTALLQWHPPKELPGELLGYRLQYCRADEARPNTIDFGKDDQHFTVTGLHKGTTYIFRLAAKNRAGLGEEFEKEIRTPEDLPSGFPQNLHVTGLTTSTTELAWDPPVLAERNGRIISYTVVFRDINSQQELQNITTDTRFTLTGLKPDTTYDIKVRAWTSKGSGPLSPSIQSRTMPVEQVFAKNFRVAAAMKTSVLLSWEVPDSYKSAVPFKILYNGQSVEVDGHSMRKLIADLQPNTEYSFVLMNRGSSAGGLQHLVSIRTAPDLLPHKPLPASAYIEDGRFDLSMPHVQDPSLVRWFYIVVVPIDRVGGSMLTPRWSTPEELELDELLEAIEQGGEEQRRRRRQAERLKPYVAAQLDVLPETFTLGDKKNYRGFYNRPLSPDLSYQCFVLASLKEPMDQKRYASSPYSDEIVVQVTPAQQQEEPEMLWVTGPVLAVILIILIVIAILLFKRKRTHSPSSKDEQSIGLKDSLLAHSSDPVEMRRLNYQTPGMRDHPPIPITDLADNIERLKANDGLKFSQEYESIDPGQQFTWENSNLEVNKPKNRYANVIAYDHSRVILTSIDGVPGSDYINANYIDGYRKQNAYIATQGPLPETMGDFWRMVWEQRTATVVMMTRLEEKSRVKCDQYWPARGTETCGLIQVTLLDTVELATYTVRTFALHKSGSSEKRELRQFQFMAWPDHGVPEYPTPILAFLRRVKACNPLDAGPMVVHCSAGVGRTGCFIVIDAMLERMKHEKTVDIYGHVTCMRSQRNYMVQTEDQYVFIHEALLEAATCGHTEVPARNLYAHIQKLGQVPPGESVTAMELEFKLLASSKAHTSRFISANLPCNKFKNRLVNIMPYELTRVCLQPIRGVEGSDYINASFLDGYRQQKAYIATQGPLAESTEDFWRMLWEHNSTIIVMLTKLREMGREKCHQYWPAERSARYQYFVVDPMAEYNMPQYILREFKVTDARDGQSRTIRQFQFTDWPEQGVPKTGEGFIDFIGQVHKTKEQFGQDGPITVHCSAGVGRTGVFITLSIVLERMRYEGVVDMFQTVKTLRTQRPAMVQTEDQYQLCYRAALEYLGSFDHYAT

Structure (SMILES)	inhibition [%]
CCCCCNC(=O)[C@H](Cc1ccc(OCC(=O)O)c(C(=O)O)c1)NC(=O)[C@H](Cc1ccccc1)NC(=O)Cc1cccc(O)c1	6
CCCCCNC(=O)[C@H](Cc1ccc(OCC(=O)O)c(C(=O)O)c1)NC(=O)[C@H](Cc1ccccc1)NC(=O)CCNS(C)(=O)=O	10
CCCCCNC(=O)[C@H](Cc1ccc(OCC(=O)O)c(C(=O)O)c1)NC(=O)[C@H](Cc1ccccc1)N1CCCC1=O	0

Other lines, results leading:

inhibition [%]	Structure (SMILES)
0	CCCCCNC(=O)[C@H](Cc1ccc(OC(C(=O)O)C(=O)O)cc1)NC(=O)[C@H](CCSC)NC(=O)OC(C)(C)C
0	CCCCCNC(=O)[C@H](Cc1ccc(OC(C(=O)O)C(=O)O)cc1)NC(=O)[C@H](CC[S+](C)[O-])NC(=O)OC(C)(C)C (some centres not stated)
0	CCCCCNC(=O)[C@H](Cc1ccc(OCC(=O)O)c(C(=O)O)c1)NC(=O)[C@H](Cc1ccccc1)NC(=O)CSc1nc[nH]n1
0	CCCCCNC(=O)[C@H](Cc1ccc(OCC(=O)O)c(C(=O)O)c1)NC(=O)[C@H](Cc1ccccc1)NC(=O)CCCO

system: not listed separately; assay: Uptake of 2-DOG (2-deoxyglucose) into L6 myocytes in the presence of half-maximal concentration of insulin at 100 uM; type: functional, Rattus norvegicus
Summary of the method: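 L6 myotubes are exposed to compound at 100 µM with 10 nM insulin, a dose eliciting about 50% of maximal uptake. The initial rate of 2-[3H]deoxyglucose uptake is measured, with L-[14C]glucose marking extracellular space, and normalized to recovered lysate protein. Net insulin-dependent transport with inhibitor is expressed as a percent of that without inhibitor.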

Structure (SMILES)	Control Uptake [%]
CCCCCNC(=O)[C@H](Cc1ccc(OC(C(=O)O)C(=O)O)cc1)NC(=O)[C@H](CCSC)NC(=O)OC(C)(C)C	74
CCCCCNC(=O)[C@H](Cc1ccc(OCC(=O)O)c(C(=O)O)c1)NC(=O)[C@H](Cc1ccccc1)NC(=O)Cc1cccc(O)c1	108
CCCCCNC(=O)[C@H](Cc1ccc(OC(C(=O)O)C(=O)O)cc1)NC(=O)[C@H](CC[S+](C)[O-])NC(=O)OC(C)(C)C (some centres not stated)	70
CCCCCNC(=O)[C@H](Cc1ccc(OCC(=O)O)c(C(=O)O)c1)NC(=O)[C@H](Cc1ccccc1)NC(=O)CSc1nc[nH]n1	80
CCCCCNC(=O)[C@H](Cc1ccc(OCC(=O)O)c(C(=O)O)c1)NC(=O)[C@H](Cc1ccccc1)NC(=O)CCNS(C)(=O)=O	81
CCCCCNC(=O)[C@H](Cc1ccc(OCC(=O)O)c(C(=O)O)c1)NC(=O)[C@H](Cc1ccccc1)NC(=O)CCCO	108
CCCCCNC(=O)[C@H](Cc1ccc(OCC(=O)O)c(C(=O)O)c1)NC(=O)[C@H](Cc1ccccc1)N1CCCC1=O	95

biological target: T1, Tyrosine-protein phosphatase non-receptor type 11 (Homo sapiens) (UniProt Q06124); assay: Inhibition of recombinant human phosphatase (SHP-2) at a concentration of 100 uM; summary of the method: as §1
T1 sequence (whole entry): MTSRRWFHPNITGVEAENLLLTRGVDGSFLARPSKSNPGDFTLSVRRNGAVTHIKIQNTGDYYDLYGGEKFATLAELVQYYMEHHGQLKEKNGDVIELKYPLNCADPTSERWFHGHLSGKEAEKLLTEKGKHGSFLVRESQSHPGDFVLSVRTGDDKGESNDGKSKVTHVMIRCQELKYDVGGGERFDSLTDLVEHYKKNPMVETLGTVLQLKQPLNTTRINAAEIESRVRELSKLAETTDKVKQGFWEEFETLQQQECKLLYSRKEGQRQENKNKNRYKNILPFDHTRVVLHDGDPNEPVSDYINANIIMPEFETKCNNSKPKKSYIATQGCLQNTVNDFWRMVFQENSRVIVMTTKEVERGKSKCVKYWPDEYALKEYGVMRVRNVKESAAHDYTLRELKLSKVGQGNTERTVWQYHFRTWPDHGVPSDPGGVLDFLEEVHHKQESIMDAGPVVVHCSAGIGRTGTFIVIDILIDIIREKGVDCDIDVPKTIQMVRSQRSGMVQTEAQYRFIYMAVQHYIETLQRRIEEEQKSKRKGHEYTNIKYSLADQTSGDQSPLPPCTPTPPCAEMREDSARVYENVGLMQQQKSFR

Structure (SMILES)	inhibition [%]
CCCCCNC(=O)[C@H](Cc1ccc(OCC(=O)O)c(C(=O)O)c1)NC(=O)[C@H](Cc1ccccc1)NC(=O)Cc1cccc(O)c1	32
CCCCCNC(=O)[C@H](Cc1ccc(OCC(=O)O)c(C(=O)O)c1)NC(=O)[C@H](Cc1ccccc1)NC(=O)CCNS(C)(=O)=O	25
CCCCCNC(=O)[C@H](Cc1ccc(OCC(=O)O)c(C(=O)O)c1)NC(=O)[C@H](Cc1ccccc1)N1CCCC1=O	5

Other lines, results leading:

inhibition [%]	Structure (SMILES)
4	CCCCCNC(=O)[C@H](Cc1ccc(OC(C(=O)O)C(=O)O)cc1)NC(=O)[C@H](CCSC)NC(=O)OC(C)(C)C
6	CCCCCNC(=O)[C@H](Cc1ccc(OC(C(=O)O)C(=O)O)cc1)NC(=O)[C@H](CC[S+](C)[O-])NC(=O)OC(C)(C)C (some centres not stated)
6	CCCCCNC(=O)[C@H](Cc1ccc(OCC(=O)O)c(C(=O)O)c1)NC(=O)[C@H](Cc1ccccc1)NC(=O)CSc1nc[nH]n1
27	CCCCCNC(=O)[C@H](Cc1ccc(OCC(=O)O)c(C(=O)O)c1)NC(=O)[C@H](Cc1ccccc1)NC(=O)CCCO

biological target: T2, Tyrosine-protein phosphatase non-receptor type 1 (Homo sapiens) (UniProt P18031); assay: Inhibitory activity against human protein tyrosine phosphatase 1B (PTP1B) at a concentration of 1 uM; summary of the method: as §1
T2 sequence (whole entry): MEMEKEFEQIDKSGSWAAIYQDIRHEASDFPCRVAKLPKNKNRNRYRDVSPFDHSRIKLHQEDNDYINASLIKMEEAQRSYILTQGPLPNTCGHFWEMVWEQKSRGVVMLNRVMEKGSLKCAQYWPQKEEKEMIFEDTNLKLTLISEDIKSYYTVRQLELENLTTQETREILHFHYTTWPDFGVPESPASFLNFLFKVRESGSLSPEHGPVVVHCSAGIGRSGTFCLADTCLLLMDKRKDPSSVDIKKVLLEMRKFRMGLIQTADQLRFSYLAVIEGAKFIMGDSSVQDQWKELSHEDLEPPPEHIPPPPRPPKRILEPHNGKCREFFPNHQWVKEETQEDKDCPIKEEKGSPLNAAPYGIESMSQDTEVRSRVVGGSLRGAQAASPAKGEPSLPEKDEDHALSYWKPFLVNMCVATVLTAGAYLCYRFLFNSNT

Structure (SMILES)	inhibition [%]
CCCCCNC(=O)[C@H](Cc1ccc(OCC(=O)O)c(C(=O)O)c1)NC(=O)[C@H](Cc1ccccc1)NC(=O)Cc1cccc(O)c1	43
CCCCCNC(=O)[C@H](Cc1ccc(OCC(=O)O)c(C(=O)O)c1)NC(=O)[C@H](Cc1ccccc1)NC(=O)CCNS(C)(=O)=O	15
CCCCCNC(=O)[C@H](Cc1ccc(OCC(=O)O)c(C(=O)O)c1)NC(=O)[C@H](Cc1ccccc1)N1CCCC1=O	24

Second part, the compound after the results:

inhibition [%]	Structure (SMILES)
5	CCCCCNC(=O)[C@H](Cc1ccc(OC(C(=O)O)C(=O)O)cc1)NC(=O)[C@H](CCSC)NC(=O)OC(C)(C)C
7	CCCCCNC(=O)[C@H](Cc1ccc(OC(C(=O)O)C(=O)O)cc1)NC(=O)[C@H](CC[S+](C)[O-])NC(=O)OC(C)(C)C (some centres not stated)
36	CCCCCNC(=O)[C@H](Cc1ccc(OCC(=O)O)c(C(=O)O)c1)NC(=O)[C@H](Cc1ccccc1)NC(=O)CSc1nc[nH]n1
23	CCCCCNC(=O)[C@H](Cc1ccc(OCC(=O)O)c(C(=O)O)c1)NC(=O)[C@H](Cc1ccccc1)NC(=O)CCCO

biological target: T2, Tyrosine-protein phosphatase non-receptor type 1 (Homo sapiens); assay: Inhibitory activity against human protein tyrosine phosphatase 1B (PTP1B) at a concentration of 100 uM; summary of the method: as §1

Structure (SMILES)	inhibition [%]
CCCCCNC(=O)[C@H](Cc1ccc(OC(C(=O)O)C(=O)O)cc1)NC(=O)[C@H](CCSC)NC(=O)OC(C)(C)C	82
CCCCCNC(=O)[C@H](Cc1ccc(OC(C(=O)O)C(=O)O)cc1)NC(=O)[C@H](CC[S+](C)[O-])NC(=O)OC(C)(C)C (some centres not stated)	67

biological target: T2, Tyrosine-protein phosphatase non-receptor type 1 (Homo sapiens); assay: Inhibitory activity against human protein tyrosine phosphatase 1B (PTP1B) at a concentration of 10 uM; summary of the method: as §1

Structure (SMILES)	inhibition [%]
CCCCCNC(=O)[C@H](Cc1ccc(OCC(=O)O)c(C(=O)O)c1)NC(=O)[C@H](Cc1ccccc1)NC(=O)Cc1cccc(O)c1	86
CCCCCNC(=O)[C@H](Cc1ccc(OCC(=O)O)c(C(=O)O)c1)NC(=O)[C@H](Cc1ccccc1)NC(=O)CCNS(C)(=O)=O	73
CCCCCNC(=O)[C@H](Cc1ccc(OCC(=O)O)c(C(=O)O)c1)NC(=O)[C@H](Cc1ccccc1)N1CCCC1=O	71

Results, then the compound that gave them:

inhibition [%]	Structure (SMILES)
25	CCCCCNC(=O)[C@H](Cc1ccc(OC(C(=O)O)C(=O)O)cc1)NC(=O)[C@H](CCSC)NC(=O)OC(C)(C)C
21	CCCCCNC(=O)[C@H](Cc1ccc(OC(C(=O)O)C(=O)O)cc1)NC(=O)[C@H](CC[S+](C)[O-])NC(=O)OC(C)(C)C (some centres not stated)
82	CCCCCNC(=O)[C@H](Cc1ccc(OCC(=O)O)c(C(=O)O)c1)NC(=O)[C@H](Cc1ccccc1)NC(=O)CSc1nc[nH]n1
78	CCCCCNC(=O)[C@H](Cc1ccc(OCC(=O)O)c(C(=O)O)c1)NC(=O)[C@H](Cc1ccccc1)NC(=O)CCCO
